Test results reported in ChEMBL document CHEMBL1131235, “(R)-(+)-2-[[[3-(Morpholinomethyl)-2H-chromen-8-yl]oxy]methyl] morpholine methanesulfonate: a new selective rat 5-hydroxytryptamine1B receptor antagonist” (J Med Chem, 1998).

What was measured:
D(1A) dopamine receptor = D(1A) dopamine receptor (Rattus norvegicus, UniProt P18901); assay: Binding affinity against Dopamine receptor D1 in rat striatum using [3H]-SCH- 23390 as the radioligand.; type: tissue-based
How it was run: (§1)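 Binding by the Jackson et al. method. 5-HT1A used [3H]OH-DPAT on rat hippocampus. α1 used [3H]prazosin, α2 [3H]RX821002 and β [3H]dihydroalprenolol, all on rat cortex. D1 used [3H]SCH-23390 on rat striatum. D2 used [3H]raclopride on LtkhD2A cell membranes.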

D(2) dopamine receptor = D(2) dopamine receptor (Homo sapiens, UniProt P14416); assay: Binding affinity against Dopamine receptor D2 from cell LtkhD2A membranes using [3H]raclopride as the radioligand.; how it was run: as §1
[1] = biological target: 5-HT1B & 5-HT1D (Bos taurus); assay: Binding affinity against 5-hydroxytryptamine 1B receptor - 5-hydroxytryptamine 1D receptor using [3H]5-HT as the radioligand.
[2] = biological target: T1, Adrenergic receptor alpha-2 (Rattus norvegicus, UniProt P22086+P19328+P22909); assay: Binding affinity against Alpha-2 adrenergic receptor in rat cortex using [3H]RX-821002 as the radioligand.; type: tissue-based, Brain; how it was run: as §1
T1 sequence (P22086 whole entry): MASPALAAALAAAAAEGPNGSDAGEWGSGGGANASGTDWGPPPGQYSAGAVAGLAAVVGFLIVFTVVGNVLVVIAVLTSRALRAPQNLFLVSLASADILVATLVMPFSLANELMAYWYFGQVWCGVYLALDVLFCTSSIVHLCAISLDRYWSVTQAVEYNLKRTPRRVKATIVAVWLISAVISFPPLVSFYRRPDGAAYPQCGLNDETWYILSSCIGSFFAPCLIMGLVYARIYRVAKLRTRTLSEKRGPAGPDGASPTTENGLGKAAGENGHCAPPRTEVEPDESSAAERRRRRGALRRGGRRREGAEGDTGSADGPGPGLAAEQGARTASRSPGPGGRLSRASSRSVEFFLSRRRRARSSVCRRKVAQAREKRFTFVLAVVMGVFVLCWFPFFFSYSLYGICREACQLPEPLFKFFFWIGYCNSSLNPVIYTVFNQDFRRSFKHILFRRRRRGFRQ
T1 sequence (P19328 whole entry): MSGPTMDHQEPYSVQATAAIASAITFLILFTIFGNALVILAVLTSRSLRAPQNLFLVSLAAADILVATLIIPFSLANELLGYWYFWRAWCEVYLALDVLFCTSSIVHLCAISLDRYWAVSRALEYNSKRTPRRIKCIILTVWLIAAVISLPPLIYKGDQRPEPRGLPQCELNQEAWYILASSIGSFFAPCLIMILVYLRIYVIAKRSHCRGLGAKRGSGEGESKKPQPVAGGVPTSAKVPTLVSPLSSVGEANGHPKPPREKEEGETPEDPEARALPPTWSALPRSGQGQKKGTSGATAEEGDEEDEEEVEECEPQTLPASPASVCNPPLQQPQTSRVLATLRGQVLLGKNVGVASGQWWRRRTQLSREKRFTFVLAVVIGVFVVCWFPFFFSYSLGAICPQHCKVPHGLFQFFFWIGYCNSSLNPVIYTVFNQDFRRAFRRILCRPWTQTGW
T1 sequence (P22909 whole entry): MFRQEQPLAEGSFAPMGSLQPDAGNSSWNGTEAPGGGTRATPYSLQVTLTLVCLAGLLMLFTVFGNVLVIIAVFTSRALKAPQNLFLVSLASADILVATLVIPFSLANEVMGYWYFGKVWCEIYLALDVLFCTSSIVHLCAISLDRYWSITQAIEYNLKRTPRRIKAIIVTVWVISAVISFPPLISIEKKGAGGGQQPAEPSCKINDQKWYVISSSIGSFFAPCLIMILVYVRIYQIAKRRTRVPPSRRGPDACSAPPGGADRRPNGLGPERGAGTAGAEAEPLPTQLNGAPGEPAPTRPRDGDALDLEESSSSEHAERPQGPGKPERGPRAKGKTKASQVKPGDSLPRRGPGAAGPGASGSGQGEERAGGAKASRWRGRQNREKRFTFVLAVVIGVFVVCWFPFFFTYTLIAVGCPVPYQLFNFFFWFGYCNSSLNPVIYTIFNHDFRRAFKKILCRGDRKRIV

[3] = biological target: T2, 5-hydroxytryptamine receptor 2C (Rattus norvegicus, UniProt P08909); assay: Binding affinity against 5-hydroxytryptamine 2C receptor from rat cortex using [3H]mesulergine as the radioligand.; type: tissue-based
T2 sequence (P08909 whole entry): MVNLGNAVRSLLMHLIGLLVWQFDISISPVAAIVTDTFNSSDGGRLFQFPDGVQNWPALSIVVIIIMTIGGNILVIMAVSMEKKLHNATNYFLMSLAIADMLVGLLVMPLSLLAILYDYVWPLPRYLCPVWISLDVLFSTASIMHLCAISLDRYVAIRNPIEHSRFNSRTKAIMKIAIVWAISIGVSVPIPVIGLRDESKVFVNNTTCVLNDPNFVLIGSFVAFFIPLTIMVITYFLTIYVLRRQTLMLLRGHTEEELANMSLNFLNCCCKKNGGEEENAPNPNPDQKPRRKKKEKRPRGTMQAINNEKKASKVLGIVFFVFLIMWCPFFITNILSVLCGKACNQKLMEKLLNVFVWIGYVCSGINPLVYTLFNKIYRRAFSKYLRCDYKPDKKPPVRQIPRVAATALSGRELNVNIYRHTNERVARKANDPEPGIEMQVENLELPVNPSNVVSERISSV
How it was run: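 Binding by the Johansson et al. method. 5-HT2A used [3H]ketanserin and 5-HT2C used [3H]mesulergine, both on rat cortex. 5-HT6 and 5-HT7 used [3H]-5-HT on CHO cell membranes expressing the rat receptors.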

[4] = biological target: T3, 5-hydroxytryptamine receptor 1A (Rattus norvegicus, UniProt P19327); assay: Binding affinity against 5-hydroxytryptamine 1A receptor from rat hippocampus using [3H]8-OH-DPAT as the radioligand.; type: tissue-based; how it was run: as §1
T3 sequence (P19327 whole entry): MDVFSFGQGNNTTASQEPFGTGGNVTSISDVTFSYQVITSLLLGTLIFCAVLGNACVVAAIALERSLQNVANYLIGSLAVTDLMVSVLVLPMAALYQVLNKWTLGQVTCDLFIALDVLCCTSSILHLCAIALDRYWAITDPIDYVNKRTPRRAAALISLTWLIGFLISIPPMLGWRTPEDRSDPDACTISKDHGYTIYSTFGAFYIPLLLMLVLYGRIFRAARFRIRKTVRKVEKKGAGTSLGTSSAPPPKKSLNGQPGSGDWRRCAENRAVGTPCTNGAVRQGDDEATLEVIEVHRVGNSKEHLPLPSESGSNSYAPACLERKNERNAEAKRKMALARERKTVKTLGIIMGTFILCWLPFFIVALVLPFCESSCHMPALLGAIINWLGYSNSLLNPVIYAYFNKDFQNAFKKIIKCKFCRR

[5] = biological target: 5-hydroxytryptamine receptor 1B (Rattus norvegicus, UniProt P28564); assay: Binding affinity against 5-hydroxytryptamine 1B receptor in membranes of Rat cerebral cortex; type: tissue-based
How it was run: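 Rat cerebral cortical membranes labelled with [125I]iodocyanopindolol in the presence of 60 μM isoproterenol to block β-adrenoceptor binding. Nonspecific binding was defined with 10 μM 5-HT.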

Adrenergic receptor beta = Adrenergic receptor beta (Rattus norvegicus, UniProt P18090+P10608+P26255); assay: Binding affinity against Beta adrenergic receptor in rat cortex using [3H]dihydroalprenolol as the radioligand.; how it was run: as §1

D(2) dopamine receptor, sequence (P14416 whole entry): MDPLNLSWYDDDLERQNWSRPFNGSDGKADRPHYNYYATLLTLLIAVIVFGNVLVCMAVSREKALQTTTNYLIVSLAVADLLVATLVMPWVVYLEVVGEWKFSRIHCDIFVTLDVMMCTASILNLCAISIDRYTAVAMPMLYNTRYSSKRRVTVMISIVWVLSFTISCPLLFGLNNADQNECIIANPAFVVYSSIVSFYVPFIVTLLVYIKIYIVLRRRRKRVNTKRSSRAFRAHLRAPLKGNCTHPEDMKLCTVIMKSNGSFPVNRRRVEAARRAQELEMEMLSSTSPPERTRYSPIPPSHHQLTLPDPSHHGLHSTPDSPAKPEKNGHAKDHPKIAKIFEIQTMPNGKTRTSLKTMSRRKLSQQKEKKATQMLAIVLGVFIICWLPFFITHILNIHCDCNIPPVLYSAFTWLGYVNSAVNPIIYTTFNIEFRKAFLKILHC
D(1A) dopamine receptor, sequence (P18901 whole entry): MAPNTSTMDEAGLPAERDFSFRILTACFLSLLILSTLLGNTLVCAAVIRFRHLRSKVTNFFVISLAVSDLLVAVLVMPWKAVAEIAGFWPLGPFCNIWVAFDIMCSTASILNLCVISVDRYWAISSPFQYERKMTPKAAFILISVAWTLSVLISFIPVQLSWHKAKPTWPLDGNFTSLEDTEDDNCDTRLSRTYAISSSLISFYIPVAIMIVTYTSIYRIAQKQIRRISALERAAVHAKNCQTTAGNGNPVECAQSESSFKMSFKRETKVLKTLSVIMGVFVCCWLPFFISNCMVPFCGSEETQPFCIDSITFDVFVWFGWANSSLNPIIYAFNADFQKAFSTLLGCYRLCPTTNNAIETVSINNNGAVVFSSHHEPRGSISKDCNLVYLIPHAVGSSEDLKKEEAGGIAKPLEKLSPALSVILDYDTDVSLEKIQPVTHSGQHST
5-hydroxytryptamine receptor 1B, sequence (P28564 whole entry): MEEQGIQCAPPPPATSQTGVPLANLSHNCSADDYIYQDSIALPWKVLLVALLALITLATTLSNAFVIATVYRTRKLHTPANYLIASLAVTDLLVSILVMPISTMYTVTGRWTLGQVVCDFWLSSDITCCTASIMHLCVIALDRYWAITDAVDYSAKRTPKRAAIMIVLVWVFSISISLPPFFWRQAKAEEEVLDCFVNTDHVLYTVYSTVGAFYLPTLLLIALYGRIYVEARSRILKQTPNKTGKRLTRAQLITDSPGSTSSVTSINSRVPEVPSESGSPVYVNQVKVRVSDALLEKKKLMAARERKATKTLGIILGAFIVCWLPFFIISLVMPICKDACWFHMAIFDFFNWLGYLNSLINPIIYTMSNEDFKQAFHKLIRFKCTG

C1=C(CN2CCOCC2)COc2c1cccc2OC[C@H]1CNCCO1.CS(=O)(=O)O
Ki (D(1A) dopamine receptor): > 10 µM
Ki (D(2) dopamine receptor): > 10 µM
Ki [1]: 0.63 µM
Ki [2]: > 10 µM
Ki [3]: > 10 µM
Ki [4]: > 10 µM
Ki [5]: 0.047 µM
Ki (Adrenergic receptor beta): > 10 µM

C1=C(CN2CCOCC2)COc2c1cccc2OC[C@@H]1CNCCO1.Cl
Ki (D(1A) dopamine receptor): > 10 µM
Ki (D(2) dopamine receptor): > 10 µM
Ki [1]: > 10 µM
Ki [2]: > 10 µM
Ki [3]: > 10 µM
Ki [4]: > 10 µM
Ki [5]: 0.275 µM
Ki (Adrenergic receptor beta): 10 µM
